Data as given in ChEMBL document CHEMBL1125330, “N-substituted pyrazino[2,3-c][1,2,6]thiadiazine 2,2-dioxides. A new class of diuretics” (J Med Chem, 1992).

What was measured:
[1] = tested on: Rattus norvegicus; assay: Mean urinary output in rats when compound administered at 5 mg/kg po and vehicle dosed at 19.74 umol/kg; type: ADME, organism-based, Urine; parameters: dose 5 mg/kg, route oral; conditions: in vivo
How it was run: (§1)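 Water-loaded male Sprague-Dawley rats (HC/CFY, 175-200 g) fasted and without water for 18 h. Oral gavage of 2.5-160 mg/kg in 1% CMC with 0.1% Tween 80, then distilled water 2.5 mL/100 g po. Urine collected 6 h in metabolic cages, mean output in mL/6 h/kg bw. Unpaired Student t-test against vehicle; dose-response by linear regression.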

[2] = tested on: Rattus norvegicus; assay: Volume of urine 6 hr after the compound was administered 125 mg/kg po in rat; type: ADME, organism-based; parameters: dose 125 mg/kg, route oral; conditions: in vivo
How it was run: (§2)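 Onset/duration protocol: male Sprague-Dawley rats (HC/CFY, 175-200 g), food and water withdrawn for 18 h before and during the test. Single gavage dose in 1% carboxymethyl cellulose/0.1% Tween 80 (0.5 mL/100 g bw), then distilled water load (2.5 mL/100 g bw po). Two rats per metabolic cage, six pairs per group. Urine collected at 0-1, 1-2, 2-3, 3-4 and 4-6 h; Na+ by flame photometry. Vehicle controls; nonpaired Student t-test.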

[3] = tested on: Rattus norvegicus; assay: Mean sodium excretion in rats when compound administered at 80 mg/kg po and vehicle dosed at 315.88 umol/kg; type: ADME, organism-based; parameters: dose 80 mg/kg, route oral; conditions: in vivo
How it was run: (§3)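 Male Sprague-Dawley rats (HC/CFY, 175-200 g) fasted and water-deprived 18 h before and during the test. Dosed by gavage at 2.5-160 mg/kg in 1% carboxymethyl cellulose/0.1% Tween 80, 0.5 mL/100 g bw. Immediately hydrated with water (2.5 mL/100 g bw, po). Urine collected 6 h in metabolic cages; Na+ and K+ by flame photometry; mean mequiv/6 h/kg bw; nonpaired Student t-test.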

[4] = tested on: Rattus norvegicus; assay: Urinary sodium 3h after the compound was administered 125 mg/kg po in rat; type: ADME, organism-based, Urine; parameters: dose 125 mg/kg, route oral; conditions: in vivo
How it was run: (§4)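 Onset and duration study in fasted, water-loaded male Sprague-Dawley rats housed two per metabolic cage, six pairs per group. Single oral dose given, then water 2.5 mL/100 g po. Urine volume and sodium (flame photometry) measured over 0-1, 1-2, 2-3, 3-4 and 4-6 h intervals. Mean values compared with vehicle by Student t-test.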

[5] = tested on: Rattus norvegicus; assay: Mean urinary output in rats when compound administered at 80 mg/kg po and vehicle dosed at 315.88 umol/kg; type: ADME, organism-based, Urine; parameters: dose 80 mg/kg, route oral; conditions: in vivo; how it was run: as §1
[6] = tested on: Rattus norvegicus; assay: Mean urinary output in rats when compound administered at 0 mg/kg po and vehicle dosed at 0 umol/kg; type: ADME, organism-based, Urine; parameters: dose 0 mg/kg, route oral; conditions: in vivo; how it was run: as §1
[7] = tested on: Rattus norvegicus; assay: Mean urinary output in rats when compound administered at 10 mg/kg po and vehicle dosed at 39.48 umol/kg; type: ADME, organism-based, Urine; parameters: dose 10 mg/kg, route oral; conditions: in vivo; how it was run: as §1
[8] = tested on: Rattus norvegicus; assay: Mean Chlorine excretion in rats when compound administered at 20 mg/kg po and vehicle dosed at 78.97 umol/kg; type: ADME, organism-based; parameters: dose 20 mg/kg, route oral; conditions: in vivo
How it was run: (§5)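 Male Sprague-Dawley rats (HC/CFY, 175-200 g), no food or water for 18 h before and during the test. Single gavage dose (2.5-160 mg/kg; vehicle 1% carboxymethyl cellulose/0.1% Tween 80, 0.5 mL/100 g bw), then distilled water 2.5 mL/100 g bw po. Individual metabolic cages, 6 h urine. K+ by flame photometry, Cl- colorimetric, as mequiv/6 h/kg bw; unpaired Student t-test vs control.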

[9] = tested on: Rattus norvegicus; assay: Mean Chlorine excretion in rats when compound administered at 160 mg/kg po and vehicle dosed at 631.76 umol/kg; type: ADME, organism-based; parameters: dose 160 mg/kg, route oral; conditions: in vivo; how it was run: as §5
[10] = tested on: Rattus norvegicus; assay: Mean sodium excretion in rats when compound administered at 0 mg/kg po and vehicle dosed at 0 umol/kg; type: ADME, organism-based; parameters: dose 0 mg/kg, route oral; conditions: in vivo; how it was run: as §3
[11] = tested on: Rattus norvegicus; assay: Mean urinary output in rats when compound administered at 40 mg/kg po and vehicle dosed at 157.94 umol/kg; type: ADME, organism-based, Urine; parameters: dose 40 mg/kg, route oral; conditions: in vivo; how it was run: as §1
[12] = species: Rattus norvegicus; assay: Dose required to produce increase in 50 % in urine production vs control groups; type: functional
How it was run: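 Male Sprague-Dawley rats (HC/CFY, 175-200 g), fasted and water-deprived 18 h before and during the test. Compound dosed by gavage in 1% carboxymethyl cellulose/0.1% Tween 80, then water load 2.5 mL/100 g bw po. Urine collected 6 h in metabolic cages; Na+ by flame photometry. Effective doses vs vehicle controls derived by linear regression of dose-response data.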

[13] = tested on: Rattus norvegicus; assay: Mean urinary output in rats when compound administered at 2.5 mg/kg po and vehicle dosed at 9.87 umol/kg; type: ADME, organism-based, Urine; parameters: dose 2.5 mg/kg, route oral; conditions: in vivo; how it was run: as §1
[14] = tested on: Rattus norvegicus; assay: Mean Chlorine excretion in rats when compound administered at 2.5 mg/kg po and vehicle dosed at 9.87 umol/kg; type: ADME, organism-based; parameters: dose 2.5 mg/kg, route oral; conditions: in vivo; how it was run: as §5
[15] = tested on: Rattus norvegicus; assay: Mean potassium excretion in rats when compound administered at 5 mg/kg po and vehicle dosed at 19.74 umol/kg; type: ADME, organism-based; parameters: dose 5 mg/kg, route oral; conditions: in vivo; how it was run: as §3
[16] = tested on: Rattus norvegicus; assay: Urinary sodium 1 hr after the compound was administered 125 mg/kg po in rat; type: ADME, organism-based, Urine; parameters: dose 125 mg/kg, route oral; conditions: in vivo; how it was run: as §4
[17] = tested on: Rattus norvegicus; assay: Mean sodium excretion in rats when compound administered at 2.5 mg/kg po and vehicle dosed at 9.87 umol/kg; type: ADME, organism-based; parameters: dose 2.5 mg/kg, route oral; conditions: in vivo; how it was run: as §3
[18] = tested on: Rattus norvegicus; assay: Mean urinary output in rats when compound administered at 20 mg/kg po and vehicle dosed at 78.97 umol/kg; type: ADME, organism-based, Urine; parameters: dose 20 mg/kg, route oral; conditions: in vivo; how it was run: as §1
[19] = tested on: Rattus norvegicus; assay: Mean Chlorine excretion in rats when compound administered at 10 mg/kg po and vehicle dosed at 39.48 umol/kg; type: ADME, organism-based; parameters: dose 10 mg/kg, route oral; conditions: in vivo; how it was run: as §5
[20] = tested on: Rattus norvegicus; assay: Mean potassium excretion in rats when compound administered at 20 mg/kg po and vehicle dosed at 78.97 umol/kg; type: ADME, organism-based; parameters: dose 20 mg/kg, route oral; conditions: in vivo; how it was run: as §5
[21] = tested on: Rattus norvegicus; assay: Mean sodium excretion in rats when compound administered at 40 mg/kg po and vehicle dosed at 157.94 umol/kg; type: ADME, organism-based; parameters: dose 40 mg/kg, route oral; conditions: in vivo; how it was run: as §3
[22] = tested on: Rattus norvegicus; assay: Mean sodium excretion in rats when compound administered at 20 mg/kg po and vehicle dosed at 78.97 umol/kg; type: ADME, organism-based; parameters: dose 20 mg/kg, route oral; conditions: in vivo; how it was run: as §3
[23] = tested on: Rattus norvegicus; assay: Urinary sodium 6 hr after the compound was administered 125 mg/kg po in rat; type: ADME, organism-based, Urine; parameters: dose 125 mg/kg, route oral; conditions: in vivo; how it was run: as §2

`Nc1nc(N)c2nc(-c3ccccc3)c(N)nc2n1` was tested, and the V [1] was 30.19 ml 6hr-1 (kg of body weight)-1, the Urine volume [2] was 4.36 mL and the Na [3] was 3.37 m equiv 6hr-1 kg-1 (body weight)-1. For the same compound, the “Urinary Na+” value [4] was 0.19 m equiv, the V [5] was 44.92 ml 6hr-1 (kg of body weight)-1 and the V [6] was 24.94 ml 6hr-1 (kg of body weight)-1. The V [7] was 31.13 ml 6hr-1 (kg of body weight)-1, the Cl- [8] was 1.83 m equiv 6hr-1 kg-1 (body weight)-1 and the Cl- [9] was 3.05 m equiv 6hr-1 kg-1 (body weight)-1. The Na [10] was 0.58 m equiv 6hr-1 kg-1 (body weight)-1, the V [11] was 38.1 ml 6hr-1 (kg of body weight)-1 and the ED50 [12] was 34.5 mg/kg. For the same compound, the V [13] was 31.39 ml 6hr-1 (kg of body weight)-1, the Cl- [14] was 1.34 m equiv 6hr-1 kg-1 (body weight)-1 and the K [15] was 0.19 m equiv 6hr-1 kg-1 (body weight)-1. The “Urinary Na+” value [16] was 0.04 m equiv, the Na [17] was 1.69 m equiv 6hr-1 kg-1 (body weight)-1 and the V [18] was 32.87 ml 6hr-1 (kg of body weight)-1. For the same compound, the Cl- [19] was 1.89 m equiv 6hr-1 kg-1 (body weight)-1, the K [20] was 0.16 m equiv 6hr-1 kg-1 (body weight)-1 and the Na [21] was 2.88 m equiv 6hr-1 kg-1 (body weight)-1. The Na [22] was 2.42 m equiv 6hr-1 kg-1 (body weight)-1 and the “Urinary Na+” value [23] was 0.46 m equiv.
